Assay results taken from ChEMBL document CHEMBL4371051, “Synthesis and SAR of novel capsazepine analogs with significant anti-cancer effects in multiple cancer types” (Bioorg Med Chem, 2019).
The source made the active and inactive calls. The rule behind the calls is not given here.

Key:
HeLa [1] = assay: Antiproliferative activity against human HeLa cells after 24 hrs by cell titer 96 aqueous non-radioactive cell proliferation assay; assay type: functional, cell-based
Method in brief: (§1)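 Cells kept in high-glucose DMEM with 10% FBS and 1% penicillin/streptomycin at 37°C, 5% CO2. They were exposed for 24 h to compound in serum-free DMEM, with final EtOH ≤0.1% (ethanol stocks made fresh). Viability was read by MTS absorbance against vehicle-treated controls; n=4 per group.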

HeLa [2] = assay: Antitumor activity against human HeLa cells xenografted in athymic nude mouse assessed as tumor volume at 40 ug, administered intra-tumorally every day for 14 days (reference value: 562 mm3); assay type: functional
[3] = Toxicity in athymic nude mouse xenografted with human HeLa cells assessed as effect on adjacent non-malignant tissues at 40 ug, administered intra-tumorally every day for 14 days; details: in vivo, other, 336 h
[4] = Toxicity in athymic nude mouse xenografted with human HeLa cells assessed as effect on neurological function at 40 ug, administered intra-tumorally every day for 14 days; details: in vivo, other, 336 h
[5] = Toxicity in athymic nude mouse xenografted with human HeLa cells assessed as effect on respiration at 40 ug, administered intra-tumorally every day for 14 days; details: in vivo, other, 336 h
[6] = Toxicity in athymic nude mouse xenografted with human HeLa cells assessed as decrease in body weight at 40 ug, administered intra-tumorally every day for 14 days; details: in vivo, other, 336 h
[7] = Toxicity in athymic nude mouse xenografted with human HeLa cells assessed as effect on mobility at 40 ug, administered intra-tumorally every day for 14 days; details: in vivo, other, 336 h
[8] = Toxicity in athymic nude mouse xenografted with human HeLa cells assessed as effect on motor functions at 40 ug, administered intra-tumorally every day for 14 days; details: in vivo, other, 336 h
HSC-3 = assay: Antiproliferative activity against human HSC3 cells after 24 hrs by cell titer 96 aqueous non-radioactive cell proliferation assay; assay type: functional, cell-based; details: HSC-3, 24 h; method in brief: as §1
NCI-H460 = assay: Antiproliferative activity against human NCI-H460 cells after 24 hrs by cell titer 96 aqueous non-radioactive cell proliferation assay; assay type: functional, cell-based; details: NCI-H460, 24 h; method in brief: as §1
MDA-MB-231 = assay: Antiproliferative activity against human MDA231 cells after 24 hrs by cell titer 96 aqueous non-radioactive cell proliferation assay; assay type: functional, cell-based; details: MDA-MB-231, 24 h; method in brief: as §1
PC-3 = assay: Antiproliferative activity against human PC3 cells after 24 hrs by cell titer 96 aqueous non-radioactive cell proliferation assay; assay type: functional, cell-based; details: PC-3, 24 h; method in brief: as §1
[9] = molecular target: Transient receptor potential cation channel subfamily V member 1 (Homo sapiens) (UniProt Q8NER1); assay: Antagonist activity at TRPV1 (unknown origin) expressed in CHO cells assessed as inhibition of capsaicin-induced increase in calcium influx at 1 uM pretreated before 100 nM capsaicin addition by Calcium 6 dye-based FLIPR assay; assay type: cell-based
Chain of Transient receptor potential cation channel subfamily V member 1 (Homo sapiens) (Q8NER1 whole entry): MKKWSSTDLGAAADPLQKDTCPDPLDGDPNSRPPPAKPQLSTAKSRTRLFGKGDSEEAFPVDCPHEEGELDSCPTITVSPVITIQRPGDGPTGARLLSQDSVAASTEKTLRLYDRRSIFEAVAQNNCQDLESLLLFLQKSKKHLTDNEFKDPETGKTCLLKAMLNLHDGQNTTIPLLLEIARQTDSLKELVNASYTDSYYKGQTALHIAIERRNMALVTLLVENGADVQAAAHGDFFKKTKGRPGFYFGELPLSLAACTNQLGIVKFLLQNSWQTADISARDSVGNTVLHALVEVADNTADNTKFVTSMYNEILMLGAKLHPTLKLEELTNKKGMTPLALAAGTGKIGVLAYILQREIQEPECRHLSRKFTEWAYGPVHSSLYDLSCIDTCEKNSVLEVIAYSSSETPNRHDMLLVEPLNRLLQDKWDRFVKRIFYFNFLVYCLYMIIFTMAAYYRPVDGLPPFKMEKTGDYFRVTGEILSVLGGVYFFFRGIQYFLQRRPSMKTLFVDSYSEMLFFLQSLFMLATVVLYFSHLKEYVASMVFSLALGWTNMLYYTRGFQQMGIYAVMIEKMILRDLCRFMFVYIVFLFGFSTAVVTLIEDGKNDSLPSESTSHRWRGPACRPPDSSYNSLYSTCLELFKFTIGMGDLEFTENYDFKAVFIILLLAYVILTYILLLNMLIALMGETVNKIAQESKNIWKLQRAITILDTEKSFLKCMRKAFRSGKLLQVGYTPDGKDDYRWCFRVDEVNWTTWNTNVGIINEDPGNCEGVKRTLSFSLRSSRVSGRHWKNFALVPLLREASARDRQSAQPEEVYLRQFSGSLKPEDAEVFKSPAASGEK
Method in brief: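 CHO-TRPV1 cells, 9x10³ per well, loaded with Calcium 6 dye for 2 h. Cells were pretreated with 1 μM compound, then challenged with 100 nM capsaicin. TRPV1 inhibition was judged from the change in fluorescence at 535 nm.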

[10] = molecular target: Transient receptor potential cation channel subfamily V member 1 (Homo sapiens) (UniProt Q8NER1); assay: Agonist activity at TRPV1 (unknown origin) expressed in CHO cells assessed as increase in calcium influx at 1 uM by Calcium 6 dye-based FLIPR assay; assay type: cell-based
Method in brief: (§2)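 CHO cells stably overexpressing TRPV1, grown at 37°C in 5% CO2. 9x10³ cells per well, loaded with Calcium 6 dye for 2 h. Dose-response curves were run, then compounds at 1 μM were compared with 100 nM capsaicin as the positive control and 1 μM CPZ as the negative control. Calcium influx was read as the change in fluorescence at 535 nm; n=3 per group.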

HeLa [11] = assay: Potency index, ratio of capsazepine IC50 to compound IC50 for antiproliferative activity against human HeLa cells; assay type: functional
[12] = molecular target: Transient receptor potential cation channel subfamily V member 1 (Homo sapiens) (UniProt Q8NER1); assay: Agonist activity at TRPV1 (unknown origin) expressed in CHO cells assessed as increase in calcium influx by Calcium 6 dye-based FLIPR assay; assay type: cell-based; method in brief: as §2

SMILES	IC50 (HeLa [1]) [µM]	further results
CC(C)C1c2cc(O)c(O)cc2CCN1C(=S)NCCc1ccc(F)cc1 (configuration not stated)	28	
COc1ccc2c(c1)CN(C(=S)NCCc1ccc(Cl)cc1)CCC2	> 100	
COc1ccc2c(c1)CCCN(C(=S)NCCc1ccc(Cl)cc1)C2	> 100	
COc1ccc(CN(C)C(=O)NCCc2ccc(Cl)cc2)cc1OC	> 30	
Oc1cc2c(cc1O)C(c1ccccc1)N(C(=S)NCc1ccccc1)CC2 (configuration not stated)	< 5	Activity (HeLa [2]): 283 mm3; Activity [3]: Non-Toxic; Activity [4]: Non-Toxic; Activity [5]: Non-Toxic; Activity [6]: Non-Toxic; Activity [7]: Non-Toxic; Activity [8]: Non-Toxic; IC50 (HSC-3): 2 µM; IC50 (NCI-H460): 42 µM; IC50 (MDA-MB-231): 32 µM; IC50 (PC-3): 2.5 µM; inhibition [9]: inactive; Activity [10]: inactive; Ratio IC50 (HeLa [11]): 6
Oc1ccc2c(c1)CCCN(C(=S)NCCc1ccc(Cl)cc1)C2	65	
Oc1cc2c(cc1O)C(c1ccccc1)N(C(=S)NCCc1ccc(F)cc1)CC2 (configuration not stated)	17	
COc1ccc(CCNC(=S)N2CCc3cc(O)c(O)cc3C2c2ccccc2)cc1 (configuration not stated)	24	
Oc1cc2c(cc1O)CN(C(=S)NCCc1ccccc1)CC2	25	
CC(C)C1c2cc(O)c(O)cc2CCN1C(=S)NCCc1ccc(Cl)cc1 (configuration not stated)	55	
COc1cc2c(cc1OC)CN(C(=S)NCCc1ccc(Cl)cc1)CC2	> 100	
Oc1cc2c(cc1O)CN(C(=S)NCCc1ccc(Cl)cc1)CC2	< 10	Activity (HeLa [2]): 351 mm3; Activity [3]: Non-Toxic; Activity [4]: Non-Toxic; Activity [5]: Non-Toxic; Activity [6]: Non-Toxic; Activity [7]: Non-Toxic; Activity [8]: Non-Toxic; IC50 (HSC-3): 20 µM; IC50 (NCI-H460): 23 µM; IC50 (MDA-MB-231): 5 µM; IC50 (PC-3): 13 µM; Activity [12]: Dose-dependent effect
O=C(NCCc1ccc(Cl)cc1)N1CCc2cc(O)c(O)cc2C1	15	
Oc1cc2c(cc1O)CN(C(=S)NCCc1ccc(Cl)cc1)CCC2 [CAPSAZEPINE]	30	
CN(Cc1ccc(O)c(O)c1)C(=O)NCCc1ccc(Cl)cc1	30	
Oc1cc2c(cc1O)CN(C(=S)NCCc1ccc(Cl)cc1)C2	85	

SMILES	IC50 (HeLa [1]) [µM]	further results
Oc1cc2c(cc1O)C(c1ccccc1)N(C(=S)NCCc1ccc(Cl)cc1)CC2 (configuration not stated)	< 5	
CC(C)C1c2cc(O)c(O)cc2CCN1C(=S)NCCc1ccccc1 (configuration not stated)	67	
CN(CCc1ccc(O)c(O)c1)C(=S)NCCc1ccc(Cl)cc1	30	
COc1ccc(CCNC(=S)N2CCc3cc(O)c(O)cc3C2)cc1	> 100	
Oc1cc2c(cc1O)CN(C(=S)NCCc1ccc(Cl)cc1Cl)CC2	30	
COc1cc2c(cc1OC)CN(C(=O)NCCc1ccc(Cl)cc1)CC2	> 100	
Oc1cc2c(cc1O)CN(C(=S)NCc1ccccc1)CC2	> 100	
Oc1cc2c(cc1O)C(c1ccccc1)N(C(=S)NCCc1ccccc1)CC2 (configuration not stated)	25	
CN(CCc1ccc(O)c(O)c1)C(=O)NCCc1ccc(Cl)cc1	> 30	
Oc1cc2c(cc1O)CN(C(=S)NCCc1ccc(F)cc1)CC2	25	
CN(Cc1ccc(O)c(O)c1)C(=S)NCCc1ccc(Cl)cc1	> 100	
CC(C)C1c2cc(O)c(O)cc2CCN1C(=S)NCc1ccccc1 (configuration not stated)	35	
CC(C)C1c2cc(O)c(O)cc2CCN1C(=S)NCCc1ccc(Cl)cc1Cl (configuration not stated)	46	
Oc1cc2c(cc1O)C(c1ccccc1)N(C(=S)NCCc1ccc(Cl)cc1Cl)CC2 (configuration not stated)	20	
Oc1ccc2c(c1)CN(C(=S)NCCc1ccc(Cl)cc1)CCC2	50	
